PMI act hi M6P: human PMI activators, high substrate, primary screen, biochemical, fluorescence intensity, near-saturating mannose 6-phosphate; Mannose-6-phosphate isomerase (Homo sapiens), P34949; coupled PMI enzyme assay, resazurin fluorescence, 20 min; active compounds read high; 1 = untreated enzyme, 0 = substrate-free blank; activation factor at 20 µM; 190,000 compounds, 0.34% hits;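 active = activation factor of 2 or more at 20 µM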
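Test system: human PMI in coupled enzyme assay; Input: PMI at 15 ng/mL final; Medium: HEPES buffer, pH 7.4; Schedule: 20 min incubation at room temperature; Technique: resorufin fluorescence at Ex 544/Em 590 nm; Compound: 20 µM single dose; Probe or stimulus: Near-saturating mannose-6-phosphate, 1.0 mM.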
PMI activator: activators of human PMI, primary screen, biochemical, fluorescence intensity, near-Km mannose 6-phosphate | Mannose-6-phosphate isomerase (Homo sapiens), P34949 | purified human PMI, coupled resazurin fluorescence, 20 min; active compounds read high; 1 = vehicle control, 0 substrate-free wells | activation factor at 20 µM | 190,000 compounds, 0.005% hits;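 active = activation factor of 2 or more at 20 µM, relative to plate controls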
Calpain2 inh: inhibitors of pig calpain II, primary screen, biochemical, fluorogenic peptide substrate, 1536-well; purified calpain II, 30 min; inhibition, % at 16 µM; 220,000 compounds, 0.37% hits; AID 1236, 2008;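 active = inhibition above about 50%, limit read from the data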
WT yeast gro inh: growth inhibition of WT strain, primary screen, mitochondrial fusion inhibitor project, WT and mutant strains, chemical genetic; mitochondrial fusion phenotypic screen; inhibition, % at 10 µM; 190,000 compounds, 2.1% hits; in the data active = inhibition above about 58%; tested in S. cerevisiae
Rad51 HR inh: human RAD51 strand exchange inhibitors, primary screen, biochemical, fluorescence; DNA repair protein RAD51 homolog 1 (Homo sapiens), Q06609; hRad51 DNA strand exchange, fluorescence dequenching; inhibition, % at 10 µM; 200,000 compounds, 0.085% hits; AID 1385, 2008;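 active = inhibition above 40% at the single screening dose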;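 note: 0% = DMSO control wells and 100% = blanks with heterologous ssDNA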
Target sequence (Q06609 whole entry, looked up): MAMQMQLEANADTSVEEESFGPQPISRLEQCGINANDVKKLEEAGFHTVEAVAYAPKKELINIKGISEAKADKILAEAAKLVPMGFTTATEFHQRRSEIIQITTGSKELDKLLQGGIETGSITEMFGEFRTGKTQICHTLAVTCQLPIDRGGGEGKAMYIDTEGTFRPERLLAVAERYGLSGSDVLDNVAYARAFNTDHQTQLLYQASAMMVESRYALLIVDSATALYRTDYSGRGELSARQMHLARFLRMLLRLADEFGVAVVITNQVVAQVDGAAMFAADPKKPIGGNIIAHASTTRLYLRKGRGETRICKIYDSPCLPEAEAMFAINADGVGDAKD
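Read-out basis: percent inhibition relative to plate controls and blanks / Assay system: human Rad51 nucleoprotein filaments preassembled on unlabelled ssDNA / Timing: filaments 15 min 37 °C, then compound 30 min / Control set: per-plate controls and blanks / Technique: fluorescence dequenching at 485/520 nm / Compound: 10 µM final, single point / Also added: Fluorescein- and BHQ1-tagged 47-mer duplex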
Lmaj promast: Leishmania major promastigote growth inhibition, primary screen; inhibition, % at 10 µM; 200,000 compounds, 9% hits; Leishmania major promastigotes, resazurin fluorescence viability; in the data active = inhibition above about 50%;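 note: promastigotes grown with compound for 44 hours at 28 °C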
Numbers without * were called inactive; i = inactive; . = no result given. The list is not random: actives were taken first. Their share in the collection is about 9.8%.

SMILES | PMI act hi M6P | PMI activator | Calpain2 inh | WT yeast gro inh | Rad51 HR inh | Lmaj promast
FC(F)(F)c1cc(-c2ccco2)nc(NCc2ccccc2)n1 | 1 | 0.9 | -42 | 41 | -5 | 2
Cc1ccc(NC(=O)C2CCCN2C(=O)NC2CCCCC2)cc1 (stereo not drawn) | 0.9 | 0.9 | -4 | -4 | 4 | -4
O=C(NCc1ccc2c(c1)OCO2)C(=O)NC1CCCCC1 | 1.1 | 1.1 | 25 | 16 | 5 | -7
COc1ccc(/C=N/NC(=O)c2nn(-c3ccccc3)c(=O)c3c(N)scc23)cc1 | 0.5 | 0.4 | -57 | 3 | -5 | 83*
COc1ccc(-c2noc(CSc3nnc(Cc4ccccc4)n3-c3ccc(Cl)cc3)n2)cc1 | 0.8 | 0.8 | 29 | 60* | -8 | 18
O=C(CCNC(=O)Cn1ccc2ccccc2c1=O)NCc1ccc(F)cc1Cl | 1 | 1 | 7 | -19 | 4 | 15
CCNc1nc(N)nc(Oc2ccc(OCCOc3ccc(Cl)cc3Cl)nn2)n1 | 0.8 | 0.8 | -18 | 8 | 0 | 98*
Cc1ccc(-c2csc(NC(=O)COc3ccc(N(C)S(=O)(=O)c4ccc(C)cc4)cc3)n2)cc1 | 0.9 | 0.9 | -43 | -15 | . | 90*
Cc1cc(NC(=O)CN2C(=O)NC3(CCCCC3C)C2=O)no1 (stereo not drawn) | 1 | 1 | 16 | 2 | 3 | 58*
COc1ccc(/C=N/Nc2cc(N3CCCC3)nc(N3CCCC3)n2)cc1 | 0.5 | 0.7 | -24 | 75* | -5 | 95*
O=C(O)CN(c1cccc(C(F)(F)F)c1)S(=O)(=O)c1ccccc1 | 1 | 0.9 | -17 | -2 | -8 | -7
COc1ccc(N2CCN(C(=O)c3ccc(NS(=O)(=O)c4cccs4)cc3)CC2)cc1 | 0.8 | 0.8 | 7 | 7 | 2 | 13
COc1ccc(/C=N/NC(=O)c2cc(C(C)(C)C)[nH]n2)cc1COc1ccc(F)cc1F | 1 | 1 | -122 | 0 | . | 19
CC(C)c1ccc(O)c(NC(=O)c2ncn[nH]2)c1 | 1 | 1.1 | -10 | 8 | 7 | -4
CCOC(=O)c1c(NS(=O)(=O)Cc2ccccc2)sc2c1CCCC2 | 1.1 | 1 | -117 | 31 | 11 | -11
Fc1ccc(N2CCN(Cc3cnc(Cl)s3)CC2)cc1 | 1 | 1 | -4 | 3 | 11 | 6
CCn1c(SCC(=O)Nc2ccccc2OC)nnc1-c1cnccn1 | 1 | 1 | -19 | -2 | -3 | 5
COCCNC(=O)NC(=O)CN1CCCc2ccccc21 | 0.9 | 1 | 65* | -2 | -12 | -1
CC(O)c1nc2ccc(C(=O)O)cc2[nH]1 (stereo not drawn) | . | . | -2 | . | . | .
C/C(=N\S(=O)(=O)c1ccc(C)cc1)N(C)C | . | . | -10 | . | 16 | .
Cc1cc(F)ccc1S(=O)(=O)N(C(=O)c1ccncc1)c1ccc(OC(=O)c2ccncc2)cc1 | 0.9 | 0.9 | 21 | 9 | -7 | -4
COc1cccc(OCC(O)CN2CCN(CCN3C(=O)c4cccc5cccc(c45)C3=O)CC2)c1 (stereo not drawn) | 1.1 | 1.2 | 36 | 32 | 0 | 100*
CN(CC(=O)Nc1ccc(S(=O)(=O)N2CCCC2)cc1)Cc1c(F)cccc1Cl | 1 | 1 | -4 | 8 | 0 | 100*
O=c1c2ccccc2c(C=Nc2cccc(O)c2)c(O)n1-c1ccc2c(c1)OCO2 | 0.9 | 0.9 | -266 | 5 | -9 | -1
Cc1ccc(NC(=O)/C(C#N)=C(\N)C(Cl)(Cl)Cl)nc1 | 0.8 | 1 | -5 | -23 | -5 | 100*
SMILES | PMI act hi M6P | PMI activator | Calpain2 inh | WT yeast gro inh | Rad51 HR inh | Lmaj promast
CCOC(=O)c1cc(=O)c2ccc(OCC(=O)Nc3ccccc3)cc2o1 | . | . | 7 | . | -4 | .
CCCCCCCn1c(=N)n(CC(O)c2ccco2)c2ccccc21 (stereo not drawn) | 1 | 0.9 | 17 | 42 | -7 | 82*
Clc1cccc(-c2cc3nc4c(c(N5CCNCC5)n3n2)CCCC4)c1 | 1 | 0.9 | -50 | 41 | 10 | 101*
Cc1ccc(-c2csc3nc4c5ccccc5c(NCCCN(C)C)nn4c(=O)c23)cc1 | 1 | 1 | i | 33 | -44 | 101*
Cc1ccc(S(=O)(=O)N2CCN(C(=O)c3ccc([N+](=O)[O-])cc3)C2)cc1 | 0.9 | 1 | -22 | -1 | 7 | -4
COC(=O)[C@H](CCSC)NC(=O)Nc1cc(OC)cc(OC)c1 | . | . | -1 | . | 7 | .
CC1=CC2=NC(=O)/C(=C\c3cccn3CCOc3cc(C)ccc3C)C(=N)N2O1 | 0.8 | 0.6 | 18 | 33 | . | 53*
Cc1cccc(Cl)c1NC(=O)N1CCCN(c2ncccc2[N+](=O)[O-])CC1 | . | . | 4 | . | 13 | .
O=C(OCc1nnc(-c2ccc(Br)cc2)o1)c1cncc(Br)c1 | 1 | 1 | 20 | 10 | 17 | 10
CC1CC(C)(C)NC(=S)N1CC(=O)NCc1ccccc1Cl (stereo not drawn) | 1 | 1 | -3 | -5 | 0 | 77*
Cc1cc(C)c2ccc(N)nc2c1O | 0.7 | 0.8 | -2 | 5 | 5 | 99*
CC(NC(=O)c1ccccc1)c1ccc(F)cc1 (stereo not drawn) | 0.7 | 0.8 | 62* | -5 | -24 | 4
COc1ccc(NC(=O)/C(Cl)=C(/Cl)S(=O)Cc2ccccc2)cn1 (stereo not drawn) | 0.8 | 1 | 20 | 76 | 31 | 100*
O=[N+]([O-])c1ccc(/C=N/Nc2nc(N3CCCC3)nc(N3CCCC3)n2)o1 | 0.9 | 0.8 | -32 | 5 | -6 | 99*
Cc1cc(/C=C2\SC(=S)NC2=O)c(C)n1-c1ccccc1 | . | . | 2 | . | -118 | .
Cn1c(=O)c(=O)n(C)c2cc(S(=O)(=O)Nc3ccc(OC(F)(F)F)cc3)ccc21 | 0.9 | 0.9 | -53 | 4 | -1 | 99*
COc1nc(SC)nc(Cl)c1Cc1ccc(OC(C)C)cc1 | 1.3 | 1.2 | 5 | 59* | 4 | 66*
Cc1sc(NC(=O)C2C3CCC(C3)C2C(=O)O)c(C(N)=O)c1-c1ccc(C(C)(C)C)cc1 (stereo not drawn) | 1.1 | 1.1 | -21 | 14 | 1 | 57*
O=C(/C=C/c1ccc(Br)cc1)c1ccco1 | 0.9 | 0.9 | 29 | 11 | -7 | 89*
CC(C)c1nnc(N2C(=O)C(O)=C(C(=O)c3cccs3)C2c2ccccc2)s1 (stereo not drawn) | 1.6 | 1.2 | 26 | 8 | . | -5

Source: PubChem BioAssay (several laboratories)
